Values after ≈ are worked out from the molar mass of the structure shown.
What was measured:
Type in all cases: functional
[1] = system: Escherichia coli; experiment: Antibacterial activity against Escherichia coli JM 109 by twofold serial dilution technique
[2] = system: Staphylococcus aureus; experiment: Antibacterial activity against methicillin-resistant Staphylococcus aureus N315 by twofold serial dilution technique
Procedure, shortened: (§1)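 MIC by two-fold broth dilution in 96-well plates following NCCLS. Compounds were dissolved in DMSO as stock, then diluted in Mueller-Hinton broth to 512 down to 0.5. Inoculum was bacterial suspension adjusted with sterile saline to 1 ×10⁵ CFU. Plates were incubated 37 °C for 24 h, with a DMSO-supplemented medium control at matching dilutions. Chloramphenicol was the reference.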

[3] = system: Shigella dysenteriae; experiment: Antibacterial activity against Shigella dysenteriae by twofold serial dilution technique; procedure, shortened: as §1
[4] = Antibacterial activity against Eberthella typhosa by twofold serial dilution technique
[5] = system: Staphylococcus aureus; experiment: Antibacterial activity against Staphylococcus aureus ATCC 25923 by twofold serial dilution technique
[6] = system: Bacillus subtilis; experiment: Antibacterial activity against Bacillus subtilis ATCC 6633 by twofold serial dilution technique
[7] = system: Candida; experiment: Antifungal activity against Candida mycoderma by twofold serial dilution technique
Procedure, shortened: (§2)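 Two-fold serial dilution MIC in 96-well microtest plates. Test compounds from DMSO stocks, with fluconazole as reference. MIC read as the first well showing about 80% growth reduction versus the drug-free well.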

[8] = system: Pseudomonas aeruginosa; experiment: Antibacterial activity against Pseudomonas aeruginosa by twofold serial dilution technique
[9] = system: Candida albicans; experiment: Antifungal activity against Candida albicans ATCC 76615 by twofold serial dilution technique; procedure, shortened: as §2

## C#CCNS(=O)(=O)c1ccc(N)cc1
[1]
  MIC: > 512 µg/mL
[2]
  MIC: > 512 µg/mL
[3]
  MIC: > 512 µg/mL
[4]
  MIC: > 512 µg/mL
[5]
  MIC: > 512 µg/mL
[6]
  MIC: > 512 µg/mL
[7]
  MIC: > 512 µg/mL
[8]
  MIC: > 512 µg/mL
[9]
  MIC: > 512 µg/mL

## CCCCCn1cc(CNS(=O)(=O)c2ccc(N)cc2)nn1
[1]
  MIC: > 512 µg/mL
[2]
  MIC: > 512 µg/mL
[3]
  MIC: 512 µg/mL (≈ 1580 µM)
[4]
  MIC: 512 µg/mL (≈ 1580 µM)
[5]
  MIC: > 512 µg/mL
[6]
  MIC: > 512 µg/mL
[7]
  MIC: > 512 µg/mL
[8]
  MIC: 512 µg/mL (≈ 1580 µM)
[9]
  MIC: > 512 µg/mL

## CCCCCCn1cc(CNS(=O)(=O)c2ccc(N)cc2)nn1
[1]
  MIC: > 512 µg/mL
[2]
  MIC: 512 µg/mL (≈ 1520 µM)
[3]
  MIC: 256 µg/mL (≈ 759 µM)
[4]
  MIC: > 512 µg/mL
[5]
  MIC: 512 µg/mL (≈ 1520 µM)
[6]
  MIC: 256 µg/mL (≈ 759 µM)
[7]
  MIC: > 512 µg/mL
[8]
  MIC: 256 µg/mL (≈ 759 µM)
[9]
  MIC: > 512 µg/mL

## CCCCCCCCn1cc(CNS(=O)(=O)c2ccc(N)cc2)nn1
[1]
  MIC: 512 µg/mL (≈ 1400 µM)
[2]
  MIC: 512 µg/mL (≈ 1400 µM)
[3]
  MIC: 256 µg/mL (≈ 700 µM)
[4]
  MIC: 256 µg/mL (≈ 700 µM)
[5]
  MIC: > 512 µg/mL
[6]
  MIC: 256 µg/mL (≈ 700 µM)
[7]
  MIC: 512 µg/mL (≈ 1400 µM)
[8]
  MIC: 128 µg/mL (≈ 350 µM)
[9]
  MIC: > 512 µg/mL

## CCCCCCCCCCn1cc(CNS(=O)(=O)c2ccc(N)cc2)nn1
[1]
  MIC: 512 µg/mL (≈ 1300 µM)
[2]
  MIC: 512 µg/mL (≈ 1300 µM)
[3]
  MIC: 128 µg/mL (≈ 325 µM)
[4]
  MIC: 128 µg/mL (≈ 325 µM)
[5]
  MIC: 256 µg/mL (≈ 650 µM)
[6]
  MIC: 64 µg/mL (≈ 163 µM)
[7]
  MIC: > 512 µg/mL
[8]
  MIC: 64 µg/mL (≈ 163 µM)
[9]
  MIC: > 512 µg/mL

## CCCCCCCCCCCCn1cc(CNS(=O)(=O)c2ccc(N)cc2)nn1
[1]
  MIC: 64 µg/mL (≈ 152 µM)
[2]
  MIC: 128 µg/mL (≈ 304 µM)
[3]
  MIC: 32 µg/mL (≈ 75.9 µM)
[4]
  MIC: 64 µg/mL (≈ 152 µM)
[5]
  MIC: 128 µg/mL (≈ 304 µM)
[6]
  MIC: 128 µg/mL (≈ 304 µM)
[7]
  MIC: 256 µg/mL (≈ 607 µM)
[8]
  MIC: 32 µg/mL (≈ 75.9 µM)
[9]
  MIC: 512 µg/mL (≈ 1210 µM)

## CCCCCCCCCCCCCCCCn1cc(CNS(=O)(=O)c2ccc(N)cc2)nn1
[1]
  MIC: 256 µg/mL (≈ 536 µM)
[2]
  MIC: 512 µg/mL (≈ 1070 µM)
[3]
  MIC: 128 µg/mL (≈ 268 µM)
[4]
  MIC: 128 µg/mL (≈ 268 µM)
[5]
  MIC: 256 µg/mL (≈ 536 µM)
[6]
  MIC: 256 µg/mL (≈ 536 µM)
[7]
  MIC: > 512 µg/mL
[8]
  MIC: 64 µg/mL (≈ 134 µM)
[9]
  MIC: > 512 µg/mL

## Nc1ccc(S(=O)(=O)NCc2cn(Cc3ccccc3)nn2)cc1
[1]
  MIC: > 512 µg/mL
[2]
  MIC: 256 µg/mL (≈ 745 µM)
[3]
  MIC: 512 µg/mL (≈ 1490 µM)
[4]
  MIC: 512 µg/mL (≈ 1490 µM)
[5]
  MIC: 512 µg/mL (≈ 1490 µM)
[6]
  MIC: > 512 µg/mL
[7]
  MIC: > 512 µg/mL
[8]
  MIC: 512 µg/mL (≈ 1490 µM)
[9]
  MIC: > 512 µg/mL

## Cc1cccc(Cn2cc(CNS(=O)(=O)c3ccc(N)cc3)nn2)c1
[1]
  MIC: > 512 µg/mL
[2]
  MIC: > 512 µg/mL
[3]
  MIC: > 512 µg/mL
[4]
  MIC: 512 µg/mL (≈ 1430 µM)
[5]
  MIC: > 512 µg/mL
[6]
  MIC: 512 µg/mL (≈ 1430 µM)
[7]
  MIC: > 512 µg/mL
[8]
  MIC: > 512 µg/mL
[9]
  MIC: > 512 µg/mL

## Nc1ccc(S(=O)(=O)NCc2cn(Cc3ccc([N+](=O)[O-])cc3)nn2)cc1
[1]
  MIC: > 512 µg/mL
[2]
  MIC: 256 µg/mL (≈ 659 µM)
[3]
  MIC: > 512 µg/mL
[4]
  MIC: > 512 µg/mL
[5]
  MIC: > 512 µg/mL
[6]
  MIC: 256 µg/mL (≈ 659 µM)
[7]
  MIC: > 512 µg/mL
[8]
  MIC: > 512 µg/mL
[9]
  MIC: > 512 µg/mL

## Nc1ccc(S(=O)(=O)NCc2cn(Cc3ccccc3Cl)nn2)cc1
[1]
  MIC: > 512 µg/mL
[2]
  MIC: > 512 µg/mL
[3]
  MIC: 512 µg/mL (≈ 1360 µM)
[4]
  MIC: > 512 µg/mL
[5]
  MIC: > 512 µg/mL
[6]
  MIC: > 512 µg/mL
[7]
  MIC: > 512 µg/mL
[8]
  MIC: 512 µg/mL (≈ 1360 µM)
[9]
  MIC: > 512 µg/mL

## Nc1ccc(S(=O)(=O)NCc2cn(Cc3cccc(Cl)c3)nn2)cc1
[1]
  MIC: > 512 µg/mL
[2]
  MIC: 256 µg/mL (≈ 678 µM)
[3]
  MIC: > 512 µg/mL
[4]
  MIC: 256 µg/mL (≈ 678 µM)
[5]
  MIC: 512 µg/mL (≈ 1360 µM)
[6]
  MIC: > 512 µg/mL
[7]
  MIC: > 512 µg/mL
[8]
  MIC: 512 µg/mL (≈ 1360 µM)
[9]
  MIC: > 512 µg/mL

## Nc1ccc(S(=O)(=O)NCc2cn(Cc3ccc(Cl)cc3)nn2)cc1
[1]
  MIC: > 512 µg/mL
[2]
  MIC: > 512 µg/mL
[3]
  MIC: > 512 µg/mL
[4]
  MIC: 512 µg/mL (≈ 1360 µM)
[5]
  MIC: 512 µg/mL (≈ 1360 µM)
[6]
  MIC: > 512 µg/mL
[7]
  MIC: > 512 µg/mL
[8]
  MIC: > 512 µg/mL
[9]
  MIC: > 512 µg/mL

## Nc1ccc(S(=O)(=O)NCc2cn(Cc3ccc(Cl)cc3Cl)nn2)cc1
[1]
  MIC: 128 µg/mL (≈ 310 µM)
[2]
  MIC: 128 µg/mL (≈ 310 µM)
[3]
  MIC: 32 µg/mL (≈ 77.6 µM)
[4]
  MIC: 128 µg/mL (≈ 310 µM)
[5]
  MIC: 64 µg/mL (≈ 155 µM)
[6]
  MIC: 128 µg/mL (≈ 310 µM)
[7]
  MIC: 512 µg/mL (≈ 1240 µM)
[8]
  MIC: 64 µg/mL (≈ 155 µM)
[9]
  MIC: 512 µg/mL (≈ 1240 µM)

## Nc1ccc(S(=O)(=O)NCc2cn(Cc3ccc(F)cc3)nn2)cc1
[1]
  MIC: 256 µg/mL (≈ 708 µM)
[2]
  MIC: > 512 µg/mL
[3]
  MIC: 128 µg/mL (≈ 354 µM)
[4]
  MIC: 256 µg/mL (≈ 708 µM)
[5]
  MIC: 128 µg/mL (≈ 354 µM)
[6]
  MIC: > 512 µg/mL
[7]
  MIC: > 512 µg/mL
[8]
  MIC: 128 µg/mL (≈ 354 µM)
[9]
  MIC: > 512 µg/mL

## Nc1ccc(S(=O)(=O)NCc2cn(Cc3ccc(F)cc3F)nn2)cc1
[1]
  MIC: 128 µg/mL (≈ 337 µM)
[2]
  MIC: 128 µg/mL (≈ 337 µM)
[3]
  MIC: 16 µg/mL (≈ 42.2 µM)
[4]
  MIC: 128 µg/mL (≈ 337 µM)
[5]
  MIC: 64 µg/mL (≈ 169 µM)
[6]
  MIC: 128 µg/mL (≈ 337 µM)
[7]
  MIC: 512 µg/mL (≈ 1350 µM)
[8]
  MIC: 16 µg/mL (≈ 42.2 µM)
[9]
  MIC: 256 µg/mL (≈ 675 µM)

## O=C(N[C@H](CO)[C@H](O)c1ccc([N+](=O)[O-])cc1)C(Cl)Cl [CHLORAMPHENICOL]
[1]
  MIC: 4 µg/mL (≈ 12.4 µM)
[2]
  MIC: 2 µg/mL (≈ 6.19 µM)
[3]
  MIC: 4 µg/mL (≈ 12.4 µM)
[4]
  MIC: 2 µg/mL (≈ 6.19 µM)
[5]
  MIC: 4 µg/mL (≈ 12.4 µM)
[6]
  MIC: 2 µg/mL (≈ 6.19 µM)
[8]
  MIC: 8 µg/mL (≈ 24.8 µM)

## OC(Cn1cncn1)(Cn1cncn1)c1ccc(F)cc1F [FLUCONAZOLE]
[7]
  MIC: 4 µg/mL (≈ 13.1 µM)
[9]
  MIC: 0.5 µg/mL (≈ 1.63 µM)

— ChEMBL document CHEMBL1250506, “Synthesis of novel sulfanilamide-derived 1,2,3-triazoles and their evaluation for antibacterial and antifungal activities” (2010)
